Data as given in ChEMBL document CHEMBL1155643, “Isolation of a novel protein tyrosine phosphatase inhibitor, 2-methyl-fervenulone, and its precursors from Streptomyces” (J Nat Prod, 2000).
Active and inactive are the calls of the source. The calls are words filed in the database; no cut-off is given here.

Tests used:
[1] = tested on: Yersinia sp.; experiment: Inhibition of Yersinia sp. protein tyrosine phosphatase yop at 1 uM relative to control; parameters: scale not given: the % may be the effect or the level left
How it was run: (§1)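 Commercial phosphatase. pNPP dephosphorylation with 2 mM pNPP in 50 mM sodium acetate pH 5.5, 0.5 mg/mL BSA, 0.5 mM dithiothreitol, at 30 °C. Reactions stopped within the linear phase. Activity expressed as percent of the control without inhibitor. Mean of three separate enzyme preparations, each assayed in duplicate, ± S.D.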

[2] = Inhibition of protein tyrosine phosphatase epsilon D1D2 domain at 1 uM relative to control; parameters: scale not given: the % may be the effect or the level left
How it was run: (§2)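 Bacterially expressed, purified PTPα or PTPε. pNPP (2 mM) dephosphorylation in 50 mM sodium acetate pH 5.5 with 0.5 mg/mL BSA and 0.5 mM DTT, at 30 °C, stopped during the linear phase. Percent activity relative to the uninhibited control. Average of three enzyme preparations, each run in duplicate, ± S.D.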

[3] = Inhibition of protein tyrosine phosphatase CD45 domain at 1 uM relative to control; parameters: scale not given: the % may be the effect or the level left; how it was run: as §1
[4] = target: T1, Tyrosine-protein phosphatase non-receptor type 2 (Homo sapiens) (UniProt P17706); experiment: Inhibition of TCPTP at 1 uM relative to control; parameters: scale not given: the % may be the effect or the level left; how it was run: as §1
T1 sequence (whole entry): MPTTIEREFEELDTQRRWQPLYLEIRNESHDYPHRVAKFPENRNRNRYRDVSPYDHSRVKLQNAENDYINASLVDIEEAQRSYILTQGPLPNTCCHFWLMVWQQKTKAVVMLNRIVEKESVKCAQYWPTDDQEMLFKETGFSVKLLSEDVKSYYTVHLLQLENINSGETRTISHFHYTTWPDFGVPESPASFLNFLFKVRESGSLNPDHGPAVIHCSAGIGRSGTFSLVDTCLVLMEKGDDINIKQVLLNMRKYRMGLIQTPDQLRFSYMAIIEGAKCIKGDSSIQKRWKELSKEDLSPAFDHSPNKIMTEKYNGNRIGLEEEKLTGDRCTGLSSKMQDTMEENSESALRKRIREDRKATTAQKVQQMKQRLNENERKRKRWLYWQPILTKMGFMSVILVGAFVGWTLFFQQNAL

[5] = Inhibition of protein tyrosine phosphatase alpha D1D2 domain at 1 uM relative to control; parameters: scale not given: the % may be the effect or the level left; how it was run: as §2
[6] = Inhibition of protein tyrosine phosphatase LAR-D1 domain at 1 uM relative to control; parameters: scale not given: the % may be the effect or the level left; how it was run: as §1
[7] = target: T2, Serine/threonine-protein phosphatase (Enterobacteria phage lambda) (UniProt P03772); experiment: Inhibition of enterobactera phage lambda PP at 1 uM relative to control; parameters: scale not given: the % may be the effect or the level left
T2 sequence (whole entry): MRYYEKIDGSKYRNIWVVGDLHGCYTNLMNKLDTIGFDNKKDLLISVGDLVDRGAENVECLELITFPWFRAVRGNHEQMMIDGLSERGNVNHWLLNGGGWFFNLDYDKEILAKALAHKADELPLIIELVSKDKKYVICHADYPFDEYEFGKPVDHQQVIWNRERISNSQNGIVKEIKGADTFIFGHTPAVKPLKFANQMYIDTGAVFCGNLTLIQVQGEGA
How it was run: (§3)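 Commercial enzyme acting on 2 mM pNPP in 50 mM sodium acetate with 0.5 mg/mL BSA and 0.5 mM DTT, at 30 °C, linear phase. pH 7 for CIP; pH 5.5 plus 2 mM Mn2+ for λPP. Percent of the no-inhibitor control. Three enzyme preparations, each in duplicate, ± S.D.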

[8] = organism: Bos taurus; experiment: Inhibition of calf intestinal alkaline phosphatase at 1 uM relative to control; parameters: scale not given: the % may be the effect or the level left; how it was run: as §3
[9] = tested on: Mycolicibacterium smegmatis; experiment: Antimicrobial activity against Mycobacterium smegmatis at 50 uM; type: functional, organism-based
[10] = tested on: Mycolicibacterium smegmatis; experiment: Antimicrobial activity against Mycobacterium smegmatis at 100 uM; type: functional, organism-based
[11] = tested on: Staphylococcus aureus; experiment: Antimicrobial activity against Staphylococcus aureus at 50 uM; type: functional, organism-based
[12] = tested on: Staphylococcus aureus; experiment: Antimicrobial activity against Staphylococcus aureus at 100 uM; type: functional, organism-based
[13] = tested on: Escherichia coli; experiment: Antimicrobial activity against Escherichia coli at 50 uM; type: functional, organism-based
[14] = tested on: Escherichia coli; experiment: Antimicrobial activity against Escherichia coli at 100 uM; type: functional, organism-based
[15] = tested on: Enterococcus faecalis; experiment: Antimicrobial activity against Enterococcus faecalis at 50 uM; type: functional, organism-based
[16] = tested on: Enterococcus faecalis; experiment: Antimicrobial activity against Enterococcus faecalis at 100 uM; type: functional, organism-based
[17] = tested on: Proteus vulgaris; experiment: Antimicrobial activity against Proteus vulgaris at 50 uM; type: functional, organism-based
[18] = tested on: Proteus vulgaris; experiment: Antimicrobial activity against Proteus vulgaris at 100 uM; type: functional, organism-based
[19] = tested on: Pseudomonas aeruginosa; experiment: Antimicrobial activity against Pseudomonas aeruginosa at 50 uM; type: functional, organism-based
[20] = tested on: Pseudomonas aeruginosa; experiment: Antimicrobial activity against Pseudomonas aeruginosa at 100 uM; type: functional, organism-based
[21] = tested on: Candida albicans; experiment: Antimicrobial activity against Candida albicans at 50 uM; type: functional, organism-based
[22] = tested on: Candida albicans; experiment: Antimicrobial activity against Candida albicans at 100 uM; type: functional, organism-based
[23] = tested on: Curvularia; experiment: Antimicrobial activity against Curvularia sp. at 50 uM; type: functional, organism-based
[24] = tested on: Curvularia; experiment: Antimicrobial activity against Curvularia sp. at 100 uM; type: functional, organism-based

| SMILES | Activity [1] [%] | Activity [2] [%] | Activity [3] [%] | Activity [4] [%] | Activity [5] [%] | Activity [6] [%] | Activity [7] [%] | Activity [8] [%] | also measured |
| --- | --- | --- | --- | --- | --- | --- | --- | --- | --- |
| Cn1nc2c(nc1=O)c(=O)n(C)c(=O)n2C | 10 | 17 | 15 | 34 | 17 | 17 | 48 | 100 | Activity [9]: inactive; Activity [10]: inactive; Activity [11]: inactive; Activity [12]: inactive; Activity [13]: inactive; Activity [14]: inactive; Activity [15]: inactive; Activity [16]: inactive; Activity [17]: inactive; Activity [18]: inactive; Activity [19]: inactive; Activity [20]: inactive; Activity [21]: inactive; Activity [22]: inactive; Activity [23]: inactive; Activity [24]: inactive |
| Cn1nc2c(nc1=O)n(C)c(=O)n2C | 95 | 99 | 96 | 99 | 98 | 97 | 100 | 99 | – |
